According to ChEMBL document CHEMBL3046679, “Design, synthesis, and biological activities of arylmethylamine substituted chlorotriazine and methylthiotriazine compounds” (J Agric Food Chem, 2011):
Activity calls are given as the source filed them. The calls are words filed in the database; no cut-off is given here.

Tests used:
[1] = system: Digitaria sanguinalis; experiment: Herbicidal activity against Digitaria sanguinalis (hairy crabgrass) assessed as growth inhibition at 1 kg/ha postemergence treatment by glasshouse test; type: functional; conditions: post-emergence, read-out: GI
Method in brief: (§1)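 Glasshouse screen with pre- or postemergence application at 1.0 kg/ha. Result given as percent inhibition of plant growth; norflurazon and glyphosate used as controls.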

[2] = system: Amaranthus retroflexus; experiment: Herbicidal activity against Amaranthus retroflexus assessed as growth inhibition at 1 kg/ha preemergence treatment by glasshouse test; type: functional; conditions: pre-emergence, read-out: GI; method in brief: as §1
[3] = system: Zymoseptoria tritici; experiment: Fungicidal activity against Zymoseptoria tritici assessed as inhibition of mycelia growth at 100 ppm; type: functional, organism-based
[4] = system: Amaranthus retroflexus; experiment: Herbicidal activity against Amaranthus retroflexus assessed as growth inhibition at 1 kg/ha postemergence treatment by glasshouse test; type: functional; conditions: post-emergence, read-out: GI; method in brief: as §1
[5] = system: Heliothis virescens; experiment: Insecticidal activity against Lepidoptera Heliothis virescens (tobacco budworm) assessed as mortality at 1000 ppm by leaf-disk assay; type: functional, organism-based
Method in brief: (§2)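 Leaf-disk assay at 1000 ppm, three replicates. Plates kept 5–9 days in controlled-environment cabinets. Mortality judged against untreated wells: 99 for significant mortality, 0 otherwise. Values are the mean of three; thiamethoxam and indoxacarb used as positive controls.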

[6] = system: Aphididae; experiment: Insecticidal activity against Aphididae (aphids) assessed as mortality at 1000 ppm by leaf-disk assay; type: functional, organism-based; method in brief: as §2
[7] = system: Arabidopsis thaliana; experiment: Herbicidal activity against Arabidopsis thaliana assessed as growth inhibition at 10 ppm by 96-well plate test; type: functional; conditions: read-out: GI
Method in brief: (§3)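 96-well plate herbicide screen: Arabidopsis thaliana at 10 ppm and Poa annua at 32 ppm, two replicates. Plates incubated seven days in a controlled-environment cabinet. Each replicate scored 0 (no visible effect) or 99 (herbicidal effect); values are the mean of the two. Atrazine used as reference.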

[8] = system: Lolium perenne; experiment: Herbicidal activity against Lolium perenne (perennial ryegrass) assessed as growth inhibition at 1 kg/ha postemergence treatment by glasshouse test; type: functional; conditions: post-emergence, read-out: GI; method in brief: as §1
[9] = system: Brassica napus; experiment: Herbicidal activity against Brassica napus (oilseed rape) at 1.5 kg/ha preemergence treatment measured after 10 days by glasshouse test; type: functional; conditions: pre-emergence, 240 h
Method in brief: (§4)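 Glasshouse pre/postemergence test, each treatment in triplicate. Above-ground fresh weight measured 10 days after treatment. Result expressed as percent inhibition versus control, from 0 (no control) to 100 (complete control); glyphosate used as positive control.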

[10] = system: Stellaria media; experiment: Herbicidal activity against Stellaria media assessed as growth inhibition at 1 kg/ha preemergence treatment by glasshouse test; type: functional; conditions: pre-emergence, read-out: GI; method in brief: as §1
[11] = system: Digitaria sanguinalis; experiment: Herbicidal activity against Digitaria sanguinalis (hairy crabgrass) assessed as growth inhibition at 1 kg/ha preemergence treatment by glasshouse test; type: functional; conditions: pre-emergence, read-out: GI; method in brief: as §1
[12] = system: Lolium perenne; experiment: Herbicidal activity against Lolium perenne (perennial ryegrass) assessed as growth inhibition at 1 kg/ha preemergence treatment by glasshouse test; type: functional; conditions: pre-emergence, read-out: GI; method in brief: as §1
[13] = system: Stellaria media; experiment: Herbicidal activity against Stellaria media assessed as growth inhibition at 1 kg/ha postemergence treatment by glasshouse test; type: functional; conditions: post-emergence, read-out: GI; method in brief: as §1
[14] = system: Fusarium graminearum; experiment: Fungicidal activity against Fusarium graminearum assessed as inhibition of mycelia growth at 2 ppm; type: functional, organism-based
Method in brief: (§5)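 Mycelial growth test in 96-well plates: compound incorporated into artificial growth medium at 2 ppm, two replicates per rate. Each well scored 99 for complete, 55 for partial or 0 for no inhibition. Values are the mean across replicates; azoxystrobin and prochloraz used as positive controls.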

[15] = system: Echinochloa crus-galli; experiment: Herbicidal activity against Echinochloa crus-galli (barnyard grass) at 1.5 kg/ha postemergence treatment measured after 10 days by glasshouse test; type: functional; conditions: post-emergence, 240 h; method in brief: as §4
[16] = system: Botrytis cinerea; experiment: Fungicidal activity against Botryotinia fuckeliana assessed as inhibition of mycelia growth at 2 ppm; type: functional, organism-based; method in brief: as §5
[17] = system: Pythium dissimile; experiment: Fungicidal activity against Pythium dissimile assessed as inhibition of mycelia growth at 2 ppm; type: functional, organism-based; method in brief: as §5
[18] = system: Brassica napus; experiment: Herbicidal activity against Brassica napus (oilseed rape) at 1.5 kg/ha postemergence treatment measured after 10 days by glasshouse test; type: functional; conditions: post-emergence, 240 h; method in brief: as §4
[19] = system: Poa annua; experiment: Herbicidal activity against Poa annua assessed as growth inhibition at 32 ppm by 96-well plate test; type: functional; conditions: read-out: GI; method in brief: as §3
[20] = system: Phytophthora infestans; experiment: Fungicidal activity against Phytophthora infestans assessed as inhibition of mycelia growth at 200 ppm; type: functional, organism-based
[21] = system: Echinochloa crus-galli; experiment: Herbicidal activity against Echinochloa crus-galli (barnyard grass) at 1.5 kg/ha preemergence treatment measured after 10 days by glasshouse test; type: functional; conditions: pre-emergence, 240 h; method in brief: as §4
[22] = system: Uromyces viciae-fabae; experiment: Fungicidal activity against Uromyces viciae-fabae assessed as inhibition of mycelia growth at 100 ppm; type: functional, organism-based
Method in brief: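 Leaf-piece assay on bean at 100 ppm, with compound applied before spore inoculation and two replicates. Each well scored 99 for complete inhibition, 55 for partial and 0 for none; value is the mean score across replicates.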

[23] = system: Alternaria solani; experiment: Fungicidal activity against Alternaria solani assessed as inhibition of mycelia growth at 2 ppm; type: functional, organism-based; method in brief: as §5

| Structure (SMILES) | inhibition [3] | mortality [5] | mortality [6] | inhibition at 1500 g/ha [9] [%] | inhibition [14] | inhibition at 1500 g/ha [15] [%] | inhibition [16] | inhibition [17] | inhibition at 1500 g/ha [18] [%] | inhibition [20] | inhibition at 1500 g/ha [21] [%] | other results |
| --- | --- | --- | --- | --- | --- | --- | --- | --- | --- | --- | --- | --- |
| CSc1nc(NCc2ccc(F)cc2)nc(NC(C)C)n1 | inactive | inactive | inactive | 100 | inactive | 100 | inactive | inactive | 100 | inactive | 21.4 | inhibition of growth at 1000 g/ha [1]: 80%; inhibition of growth at 1000 g/ha [2]: 100%; inhibition of growth at 1000 g/ha [4]: 100%; inhibition of growth at 10 ppm [7]: 99%; inhibition of growth at 1000 g/ha [8]: 80%; inhibition of growth at 1000 g/ha [10]: 90%; inhibition of growth at 1000 g/ha [11]: 0%; inhibition of growth at 1000 g/ha [12]: 50%; inhibition of growth at 1000 g/ha [13]: 100%; inhibition of growth at 32 ppm [19]: 0% |
| CC(C)Nc1nc(Cl)nc(NCc2cnc(Br)s2)n1 | inactive | inactive | inactive | 5.2 | inactive | 10.4 | inactive | inactive | 10 | inactive | 11.3 | inhibition [22]: inactive; inhibition [23]: inactive |
